Experimental data reported in ChEMBL document CHEMBL1140675, “Discovery of a novel class of benzazepinone Na(v)1.7 blockers: potential treatments for neuropathic pain” (Bioorg Med Chem Lett, 2007).

Columns and labels:
[1] = molecular target: T1, Sodium channel protein type 9 subunit alpha (Homo sapiens, UniProt Q15858); experiment: Blockade of human Nav1.7 by FRET assay
Summary of the method: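 Functional membrane-potential assay of channel block on human Nav1.7; read-out is FRET between two membrane-associated dyes; IC50 in nM.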

hERG (KCNH2) = hERG (KCNH2) (Homo sapiens, UniProt Q12809); experiment: Displacement of [35S]-MK0499 from human ERG receptor expressed in HEK293 cells at 10 uM; format: cell-based; conditions: HEK293 cells expressing human ERG, probe [35S]-MK0499
Summary of the method: (§1)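 Binding assay measuring displacement of radiolabelled ligand (35S-MK-0499 for hERG; 3H-diltiazem for Cav1.2); % inhibition at 10 µM test compound.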

[2] = molecular target: Cav1.2 (L-type calcium channel subunit alpha-1C) (Homo sapiens, UniProt Q13936); experiment: Displacement of [3H]diltiazem from human Cav1.2 expressed in HEK293 cells at 10 uM; format: cell-based; conditions: HEK293 cells expressing human Cav1.2, probe [3H]diltiazem; summary of the method: as §1
[3] = Bioavailability in rat at 3.0 mg/kg, po; format: ADME, organism-based; conditions: in vivo
[4] = Cmax in rat at 1.0 mg/kg, iv or 3.0 mg/kg, po; format: ADME, organism-based; conditions: in vivo
[5] = Plasma clearance in rat at 1.0 mg/kg, iv or 3.0 mg/kg, po; format: ADME, organism-based
[6] = Half life in rat at 1.0 mg/kg, iv or 3.0 mg/kg, po; format: ADME, organism-based; conditions: in vivo
[7] = Bioavailability in dog at 1.5 mg/kg, po; format: ADME, organism-based, Canis lupus familiaris; conditions: in vivo
[8] = Cmax in dog at 0.38 mg/kg, iv or 1.5 mg/kg, po; format: ADME, organism-based, Canis lupus familiaris; conditions: in vivo
[9] = Plasma clearance in dog at 0.38 mg/kg, iv or 1.5 mg/kg, po; format: ADME, organism-based, Canis lupus familiaris
[10] = Half life in dog at 0.38 mg/kg, iv or 1.5 mg/kg, po; format: ADME, organism-based, Canis lupus familiaris; conditions: in vivo
[11] = molecular target: T1, Sodium channel protein type 9 subunit alpha; experiment: Binding affinity at human inactive state Nav1.7 by whole cell electrophysiology
Rattus norvegicus [12] = experiment: Blockade of spontaneous neuronal firing in rat peripheral axotomy model at 2 mg/kg, iv after 30 mins; format: functional; conditions: 0.5 h
Summary of the method: (§2)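 Iv infusion given after baseline spontaneous firing frequency was established; firing frequency then recorded for 60 min post-dose, with % inhibition at 10, 30 and 60 min; n = 6.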

Rattus norvegicus [13] = experiment: Blockade of spontaneous neuronal firing in rat peripheral axotomy model at 2 mg/kg, iv after 10 mins; format: functional; summary of the method: as §2
Rattus norvegicus [14] = experiment: Blockade of spontaneous neuronal firing in rat peripheral axotomy model at 2 mg/kg, iv after 60 mins; format: functional; conditions: 1 h; summary of the method: as §2
Rattus norvegicus [15] = experiment: Reversal of allodynia in rat spinal nerve ligation model at 10 mg/kg, po after 2 hrs; format: functional
Summary of the method: (§3)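 L5 spinal nerve ligated and transected in rats to induce neuropathy; tactile allodynia measured with calibrated Von Frey filaments before and 1 week after surgery. Rats with significant allodynia were dosed orally and % reversal of allodynia determined at 2 and 4 h post-dose; n = 8.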

Rattus norvegicus [16] = experiment: Reversal of allodynia in rat spinal nerve ligation model at 10 mg/kg, po after 4 hrs; format: functional; summary of the method: as §3
[17] = molecular target: Voltage-dependent L-type calcium channel subunit alpha-1C (Homo sapiens, UniProt Q13936); experiment: Displacement of [3H]diltiazem from human Cav1.2 expressed in HEK293 cells; format: cell-based
Summary of the method: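 Cav1.2 binding assay measuring displacement of 3H-diltiazem.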

Sequence of hERG (KCNH2) (Q12809 whole entry): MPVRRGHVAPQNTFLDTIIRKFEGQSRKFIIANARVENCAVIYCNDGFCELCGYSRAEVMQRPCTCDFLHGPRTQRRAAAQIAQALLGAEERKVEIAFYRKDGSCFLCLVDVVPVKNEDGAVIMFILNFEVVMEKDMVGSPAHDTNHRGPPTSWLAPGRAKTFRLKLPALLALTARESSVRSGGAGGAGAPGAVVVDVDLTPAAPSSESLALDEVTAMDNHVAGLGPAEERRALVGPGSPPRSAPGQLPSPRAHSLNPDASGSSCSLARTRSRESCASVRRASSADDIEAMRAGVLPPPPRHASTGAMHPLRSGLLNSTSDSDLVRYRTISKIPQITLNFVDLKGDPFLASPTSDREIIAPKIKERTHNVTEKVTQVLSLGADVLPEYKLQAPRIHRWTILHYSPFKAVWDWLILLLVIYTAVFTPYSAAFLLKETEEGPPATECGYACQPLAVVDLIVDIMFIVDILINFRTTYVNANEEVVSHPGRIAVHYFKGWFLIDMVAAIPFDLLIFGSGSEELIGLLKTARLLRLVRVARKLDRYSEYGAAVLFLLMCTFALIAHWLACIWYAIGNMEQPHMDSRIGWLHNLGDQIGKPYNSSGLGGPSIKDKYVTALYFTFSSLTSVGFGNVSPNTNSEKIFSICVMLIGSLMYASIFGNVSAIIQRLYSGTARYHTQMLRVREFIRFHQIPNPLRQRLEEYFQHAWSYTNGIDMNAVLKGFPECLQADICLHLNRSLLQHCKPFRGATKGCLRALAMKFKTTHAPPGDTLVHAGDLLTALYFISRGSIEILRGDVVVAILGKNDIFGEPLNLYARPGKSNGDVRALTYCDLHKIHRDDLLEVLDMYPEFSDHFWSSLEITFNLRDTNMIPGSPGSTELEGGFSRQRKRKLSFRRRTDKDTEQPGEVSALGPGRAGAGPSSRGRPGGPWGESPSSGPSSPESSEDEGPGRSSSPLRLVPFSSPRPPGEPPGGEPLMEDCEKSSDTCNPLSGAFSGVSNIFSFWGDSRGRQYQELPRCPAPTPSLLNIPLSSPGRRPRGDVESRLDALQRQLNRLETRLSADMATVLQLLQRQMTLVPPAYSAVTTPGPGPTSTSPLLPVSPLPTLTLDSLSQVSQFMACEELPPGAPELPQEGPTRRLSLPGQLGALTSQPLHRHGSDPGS
T1 sequence (Q15858 whole entry): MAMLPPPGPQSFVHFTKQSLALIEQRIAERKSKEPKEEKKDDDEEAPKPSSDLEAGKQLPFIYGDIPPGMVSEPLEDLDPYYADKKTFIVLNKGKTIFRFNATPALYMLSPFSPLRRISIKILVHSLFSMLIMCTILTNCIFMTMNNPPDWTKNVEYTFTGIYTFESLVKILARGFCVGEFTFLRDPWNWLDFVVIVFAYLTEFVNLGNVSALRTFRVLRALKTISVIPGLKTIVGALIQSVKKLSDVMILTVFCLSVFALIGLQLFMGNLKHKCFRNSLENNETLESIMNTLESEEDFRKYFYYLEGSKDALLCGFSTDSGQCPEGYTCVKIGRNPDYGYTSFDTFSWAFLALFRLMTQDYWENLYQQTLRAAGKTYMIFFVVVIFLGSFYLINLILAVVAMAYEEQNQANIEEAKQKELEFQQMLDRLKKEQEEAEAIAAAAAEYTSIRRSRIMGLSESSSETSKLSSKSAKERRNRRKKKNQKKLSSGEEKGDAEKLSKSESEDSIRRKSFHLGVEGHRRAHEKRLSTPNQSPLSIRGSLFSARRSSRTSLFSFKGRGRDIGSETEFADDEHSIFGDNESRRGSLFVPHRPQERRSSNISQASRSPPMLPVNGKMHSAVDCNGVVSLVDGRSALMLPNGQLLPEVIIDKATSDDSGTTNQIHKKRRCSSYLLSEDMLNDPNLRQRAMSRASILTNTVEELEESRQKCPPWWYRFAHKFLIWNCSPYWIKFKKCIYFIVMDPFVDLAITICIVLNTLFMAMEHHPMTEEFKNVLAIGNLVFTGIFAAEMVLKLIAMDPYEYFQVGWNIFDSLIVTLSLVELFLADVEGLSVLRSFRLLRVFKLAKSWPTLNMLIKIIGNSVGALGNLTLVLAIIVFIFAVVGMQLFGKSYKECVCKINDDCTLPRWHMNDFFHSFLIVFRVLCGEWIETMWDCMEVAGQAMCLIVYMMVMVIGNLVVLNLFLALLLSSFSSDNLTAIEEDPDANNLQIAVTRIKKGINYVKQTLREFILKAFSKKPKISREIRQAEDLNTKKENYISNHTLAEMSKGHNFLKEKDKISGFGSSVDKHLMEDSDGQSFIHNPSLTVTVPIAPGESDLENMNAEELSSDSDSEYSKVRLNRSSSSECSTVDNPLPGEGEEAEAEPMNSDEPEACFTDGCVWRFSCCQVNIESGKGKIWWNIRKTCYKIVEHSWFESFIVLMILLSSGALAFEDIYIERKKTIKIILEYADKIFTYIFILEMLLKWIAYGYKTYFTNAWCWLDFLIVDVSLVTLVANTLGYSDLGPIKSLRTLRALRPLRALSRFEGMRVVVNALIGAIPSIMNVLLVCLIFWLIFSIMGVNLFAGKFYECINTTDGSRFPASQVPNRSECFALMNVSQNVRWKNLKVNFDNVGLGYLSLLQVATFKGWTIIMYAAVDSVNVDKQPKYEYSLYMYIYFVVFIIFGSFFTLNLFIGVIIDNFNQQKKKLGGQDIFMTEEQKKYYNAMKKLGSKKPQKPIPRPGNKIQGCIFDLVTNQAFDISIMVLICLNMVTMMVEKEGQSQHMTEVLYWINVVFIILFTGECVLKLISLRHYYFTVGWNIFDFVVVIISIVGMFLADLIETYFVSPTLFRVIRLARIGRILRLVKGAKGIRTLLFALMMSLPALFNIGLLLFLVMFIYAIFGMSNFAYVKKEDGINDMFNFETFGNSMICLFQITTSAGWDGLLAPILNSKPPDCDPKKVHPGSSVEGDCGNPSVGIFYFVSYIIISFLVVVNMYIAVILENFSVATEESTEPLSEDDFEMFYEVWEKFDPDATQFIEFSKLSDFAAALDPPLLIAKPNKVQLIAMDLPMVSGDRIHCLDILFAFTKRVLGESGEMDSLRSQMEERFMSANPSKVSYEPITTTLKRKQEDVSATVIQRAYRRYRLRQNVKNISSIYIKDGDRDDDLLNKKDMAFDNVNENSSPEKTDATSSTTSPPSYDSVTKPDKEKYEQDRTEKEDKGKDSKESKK

Compound | IC50 [1] | inhibition at 10 µM (hERG (KCNH2)) | other results
CN1C(=O)[C@H](NC(=O)CCc2ccccc2)N=C(c2ccccc2)c2ccccc21 | > 1000 nM | – | –
CC(C)N1C(=O)[C@H](NC(=O)[C@@H](Cc2cccc(C(F)(F)F)c2)NC(=O)OC(C)(C)C)CCc2ccccc21 | 295 nM | 15% | inhibition at 10 µM [2]: 19%
CC(C)N1C(=O)[C@H](NC(=O)[C@@H](Cc2ccc(C(F)(F)F)cc2)NC(=O)OC(C)(C)C)CCc2ccccc21 | > 1000 nM | – | –
CN1C(=O)[C@H](NC(=O)[C@@H](CC2CCCCC2)NC(=O)OC(C)(C)C)N=C(c2ccccc2)c2ccccc21 | > 1000 nM | – | –
CN1C(=O)[C@H](NC(=O)[C@@H](CCc2ccccc2)NC(=O)OC(C)(C)C)N=C(c2ccccc2)c2ccccc21 | 238 nM | – | –
CN1C(=O)[C@H](NC(=O)[C@@H](Cc2cccnc2)NC(=O)OC(C)(C)C)N=C(c2ccccc2)c2ccccc21 | 978 nM | – | –
CN1C(=O)[C@H](NC(=O)[C@@H](Cc2ccccc2)NCCC(C)(C)C)N=C(c2ccccc2)c2ccccc21 | > 1000 nM | – | –
CN1C(=O)[C@H](NC(=O)[C@@H](Cc2ccccc2)N(C)C(=O)OC(C)(C)C)N=C(c2ccccc2)c2ccccc21 | > 1000 nM | – | –
COC(=O)N[C@H](Cc1ccccc1)C(=O)N[C@@H]1N=C(c2ccccc2)c2ccccc2N(C)C1=O | > 1000 nM | – | –
CN1C(=O)[C@H](NC(=O)[C@@H](Cc2ccccc2)NC(=O)C2CC2)N=C(c2ccccc2)c2ccccc21 | > 1000 nM | – | –
CC(C)N1C(=O)[C@H](NC(=O)[C@@H](Cc2cccc(F)c2C(F)(F)F)NC(=O)OC(C)(C)C)CCc2ccccc21 | 65 nM | 39% | inhibition at 10 µM [2]: 87%
CC(C)N1C(=O)[C@H](NC(=O)[C@@H](Cc2c(F)cccc2C(F)(F)F)NC(=O)OC(C)(C)C)CCc2ccccc21 | 32 nM | 43% | inhibition at 10 µM [2]: 81%; bioavailability [3]: 28%; Cmax [4]: 330 nM; clearance [5]: 32 mL/min/kg; half-life [6]: 2.5 h
C[C@@H](NC(=O)OC(C)(C)C)C(=O)N[C@@H]1N=C(c2ccccc2)c2ccccc2N(C)C1=O | > 1000 nM | – | –
CN1C(=O)[C@H](NC(=O)[C@@H](Cc2ccccc2)NS(C)(=O)=O)N=C(c2ccccc2)c2ccccc21 | > 1000 nM | – | –
CN1C[C@H](NC(=O)[C@@H](Cc2ccccc2)NC(=O)OC(C)(C)C)CCc2ccccc21 | > 1000 nM | 28% | –
CC(C)N1C(=O)[C@H](NC(=O)[C@@H](Cc2ccccc2OC(F)(F)F)NC(=O)OC(C)(C)C)CCc2ccccc21 | 35 nM | 18% | bioavailability [3]: 24%; bioavailability [7]: 9%; Cmax [4]: 300 nM; Cmax [8]: 70 nM; clearance [5]: 24 mL/min/kg; clearance [9]: 15 mL/min/kg; half-life [6]: 2.3 h; half-life [10]: 4.2 h; Ki [11]: 40 nM; inhibition in vivo at 2 mg/kg (Rattus norvegicus [12]): 100%; inhibition in vivo at 2 mg/kg (Rattus norvegicus [13]): 100%; inhibition in vivo at 2 mg/kg (Rattus norvegicus [14]): 93%; Activity (Rattus norvegicus [15]): 43%; Activity (Rattus norvegicus [16]): 40%; IC50 [17]: 3500 nM
CC(C)N1C(=O)[C@@H](NC(=O)[C@@H](Cc2ccccc2OC(F)(F)F)NC(=O)OC(C)(C)C)CCc2ccccc21 | 32 nM | 20% | bioavailability [3]: 15%; Cmax [4]: 140 nM; clearance [5]: 55 mL/min/kg; half-life [6]: 2.1 h; IC50 [17]: 1730 nM
CC(C)S(=O)(=O)N[C@H](Cc1ccccc1)C(=O)N[C@@H]1N=C(c2ccccc2)c2ccccc2N(C)C1=O | > 1000 nM | – | –
CN1CCCC[C@@H](NC(=O)[C@@H](Cc2ccccc2)NC(=O)OC(C)(C)C)C1=O | > 1000 nM | – | –
CC(C)N1C(=O)[C@H](NC(=O)[C@@H](Cc2cccc(F)c2)NC(=O)OC(C)(C)C)CCc2ccccc21 | 9 nM | 8% | inhibition at 10 µM [2]: 0%
CC(C)N1C(=O)[C@H](NC(=O)[C@@H](Cc2cc(F)ccc2F)NC(=O)OC(C)(C)C)CCc2ccccc21 | 23 nM | 6% | inhibition at 10 µM [2]: 24%
CC(C)N1C(=O)[C@H](NC(=O)[C@@H](Cc2c(F)cccc2F)NC(=O)OC(C)(C)C)CCc2ccccc21 | 14 nM | 4% | inhibition at 10 µM [2]: 36%

Compound | IC50 [1] | inhibition at 10 µM (hERG (KCNH2)) | other results
CN1C(=O)[C@H](NC(=O)[C@@H](Cc2ccccc2F)NC(=O)OC(C)(C)C)N=C(c2ccccc2)c2ccccc21 | 87 nM | – | –
CN1C(=O)[C@H](NC(=O)[C@@H](Cc2ccc(F)cc2)NC(=O)OC(C)(C)C)N=C(c2ccccc2)c2ccccc21 | 71 nM | – | –
CN1C(=O)[C@H](NC(=O)[C@@H](Cc2cscn2)NC(=O)OC(C)(C)C)N=C(c2ccccc2)c2ccccc21 | 684 nM | – | –
CN1C(=O)[C@H](NC(=O)[C@H](N)Cc2ccccc2)N=C(c2ccccc2)c2ccccc21 | > 1000 nM | – | –
CC(C)N1C(=O)[C@H](NC(=O)[C@@H](Cc2ccccc2)NC(=O)OC(C)(C)C)CCc2ccccc21 | 45 nM | 6% | –
CN1C(=O)[C@H](NC(=O)[C@@H](Cc2ccccc2)NC(=O)OC(C)(C)C)CCc2ccccc21 | 192 nM | – | –
CC(C)(C)OC(=O)N[C@H](Cc1ccccc1)C(=O)N[C@@H]1CCc2ccccc2N(CC(F)(F)F)C1 | 145 nM | 40% | –
CN1C(=O)[C@H](NC(=O)[C@@H](Cc2ccccc2)NS(=O)(=O)c2ccccc2)N=C(c2ccccc2)c2ccccc21 | > 1000 nM | – | –
CC(C)(C)OC(=O)N[C@H](Cc1ccccc1)C(=O)N[C@@H]1CCc2ccccc2N(CC(F)(F)F)C1=O | 150 nM | 16% | –
CC(C)(C)OC(=O)N[C@H](Cc1ccccc1)C(=O)N[C@@H]1CCc2ccccc2N(CC2CC2)C1=O | 78 nM | 15% | –
CN1C(=O)[C@H](NC(=O)[C@@H](Cc2ccccc2)NC(=O)OCc2ccccc2)N=C(c2ccccc2)c2ccccc21 | 150 nM | – | –
CN1C(=O)[C@H](NC(=O)[C@@H](Cc2ccccc2)NC(=O)C(C)(C)C)N=C(c2ccccc2)c2ccccc21 | 380 nM | – | –
CC(C)(C)OC(=O)N[C@@H](CN[C@@H]1CCc2ccccc2N(CC(F)(F)F)C1=O)Cc1ccccc1 | 885 nM | 79% | –
CN1C(=O)[C@H](NC(=O)[C@@H](Cc2cnc[nH]2)NC(=O)OC(C)(C)C)N=C(c2ccccc2)c2ccccc21 | > 1000 nM | – | –
CN1C(=O)[C@H](NC(=O)[C@H](NC(=O)OC(C)(C)C)c2ccccc2)N=C(c2ccccc2)c2ccccc21 | 375 nM | – | –
CN1C(=O)[C@H](NC(=O)[C@@H](Cc2ccccc2)NC(=O)C23CC4CC(CC(C4)C2)C3)N=C(c2ccccc2)c2ccccc21 | 420 nM | – | –
CC(C)N1C(=O)[C@H](NC(=O)[C@@H](Cc2ccc(F)cc2)NC(=O)OC(C)(C)C)CCc2ccccc21 | 98 nM | 0% | inhibition at 10 µM [2]: 0%
CC(C)N1C(=O)[C@H](NC(=O)[C@@H](Cc2ccccc2C(F)(F)F)NC(=O)OC(C)(C)C)CCc2ccccc21 | 137 nM | 34% | bioavailability [3]: 35%; Cmax [4]: 300 nM; clearance [5]: 50 mL/min/kg; half-life [6]: 2.1 h
CC(C)N1C(=O)[C@H](NC(=O)[C@H](Cc2ccccc2OC(F)(F)F)NC(=O)OC(C)(C)C)CCc2ccccc21 | 214 nM | 0% | –
CN1C(=O)[C@H](NC(=O)[C@@H](Cc2ccccc2)NC(=O)OC(C)(C)C)N=C(c2ccccc2)c2ccccc21 | 125 nM | – | –
CC(C)N1C(=O)[C@H](NC(=O)[C@@H](Cc2ccccc2F)NC(=O)OC(C)(C)C)CCc2ccccc21 | 44 nM | 8% | inhibition at 10 µM [2]: 11%; bioavailability [3]: 14%; Cmax [4]: 100 nM; clearance [5]: 41 mL/min/kg; half-life [6]: 1.5 h
